Results as given in ChEMBL document CHEMBL4308915, “Synthesis of novel pyrazoline derivatives and the evaluation of death mechanisms involved in their antileukemic activity” (Bioorg Med Chem, 2019).
The source made the active and inactive calls. The rule behind the calls is not given here.

Assays:
B16-F10 [1] = assay: Cytotoxicity against mouse B16F10 cells assessed as reduction in cell viability after 72 hrs by MTT assay; type: functional, cell-based; conditions: B16-F10, 72 h
Jurkat [2] = assay: Induction of apoptosis in human Jurkat cells assessed as increase in loss of membrane integrity at 33.7 uM by acridine orange/ethidium bromide staining-based fluorescence microscopic analysis; type: functional, cell-based
PBL = assay: Cytotoxicity against acute leukemia patient-derived PBL cells assessed as reduction in cell viability after 24 hrs; type: functional, cell-based; conditions: Homo sapiens
Summary of the method: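 Mononuclear cells from acute leukemia patient samples (peripheral blood or bone marrow, taken before first treatment at diagnosis or relapse) isolated by Ficoll-Hypaque.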

[3] = Hemolytic activity in human RBC at 12 times IC50 relative to control; type: ADME, cell-based, Erythrocyte; conditions: red blood cells (erythrocytes), read-out: Activity
Summary of the method: (§1)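 RBC from healthy non-smoking volunteers incubated with increasing concentrations of the selected pyrazolines. Saline served as the 0% lysis control and distilled water as the 100% lysis control. Percent hemolysis calculated relative to these controls.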

Jurkat [4] = assay: Cytotoxicity against human Jurkat cells assessed as reduction in cell viability after 24 hrs by MTT assay; type: functional, cell-based
Summary of the method: (§2)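 MTT viability after 24 h exposure. Cells seeded at 5x10^4 per well and tested at 1-100 µM. Optical density of untreated cells set as 100% viable. IC50 derived by curve fitting. PBMC from healthy non-smoking volunteers, isolated by Ficoll-Hypaque.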

[5] = Hemolytic activity in human RBC at 15 times IC50 relative to control; type: ADME, cell-based, Erythrocyte; conditions: red blood cells (erythrocytes), read-out: Activity; summary of the method: as §1
[6] = Selectivity index, ratio of IC50 for human PBMC to IC50 for human K562 cells after 24 hrs; type: toxicity; conditions: PBMC versus K562 cells, read-out: Ratio IC50
Summary of the method: (§3)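 MTT viability after 24 h exposure to 1-100µM; untreated control OD taken as 100%. IC50 by curve fitting in each line and in PBMC from six healthy donors (Ficoll-Hypaque). SI = IC50 PBMC / IC50 tumor line; SI ≥5 high, 2–5 moderate, <2 low.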

[7] = Selectivity index, ratio of IC50 for human PBMC to IC50 for human Daudi cells after 24 hrs; summary of the method: as §3
B16-F10 [8] = assay: Cytotoxicity against mouse B16F10 cells assessed as reduction in cell viability after 24 hrs by MTT assay; type: functional, cell-based; conditions: B16-F10, 24 h; summary of the method: as §2
Daudi = assay: Cytotoxicity against human Daudi cells assessed as reduction in cell viability after 48 hrs by MTT assay; type: functional, cell-based
[9] = Selectivity index, ratio of IC50 for human PBMC to IC50 for human Jurkat cells after 24 hrs; type: toxicity; conditions: PBMC versus Jurkat cells, read-out: Ratio IC50; summary of the method: as §3
Jurkat [10] = assay: Cell cycle arrest in human Jurkat cells assessed as increase in accumulation at S phase at 33.7 uM after 12 hrs by propidium iodide/RNAse staining based flow cytometric analysis; type: functional
[11] = Hemolytic activity in human RBC at 9 times IC50 relative to control; type: ADME, cell-based, Erythrocyte; conditions: red blood cells (erythrocytes), read-out: Activity; summary of the method: as §1
K562 [12] = assay: Induction of apoptosis in human K562 cells assessed as increase in caspase-3 expression at 55.7 uM after 12 hrs by flow cytometric analysis; type: functional, cell-based
Jurkat [13] = assay: Induction of apoptosis in human Jurkat cells at 33.7 uM after 12 hrs by Annexin-V FITC staining-based flow cytometry relative to control; type: functional
[14] = Selectivity index, ratio of IC50 for human PBMC to IC50 for mouse B16F10 cells after 24 hrs; type: toxicity; conditions: PBMC versus B16F10 cells, read-out: Ratio IC50; summary of the method: as §3
[15] = Hemolytic activity in human RBC at 2 times IC50 relative to control; type: ADME, cell-based, Erythrocyte; conditions: red blood cells (erythrocytes), read-out: Activity; summary of the method: as §1
PBMC [16] = assay: Cytotoxicity against human PBMC assessed as reduction in cell viability after 48 hrs by MTT assay; type: cell-based
Jurkat [17] = assay: Cytotoxicity against human Jurkat cells assessed as reduction in cell viability after 72 hrs by MTT assay; type: functional, cell-based
K562 [18] = assay: Antiproliferative activity against human K562 cells assessed as reduction in KI-67 expression at 55.7 uM after 12 hrs by flow cytometric analysis; type: functional, cell-based
Jurkat [19] = assay: Induction of apoptosis in human Jurkat cells assessed as decrease in survivin level at 33.7 uM after 12 hrs by flow cytometric analysis relative to control; type: functional
K562 [20] = assay: Induction of apoptosis in human K562 cells assessed as increase in Bax expression at 55.7 uM after 12 hrs by flow cytometric analysis relative to control; type: functional
Jurkat [21] = assay: Induction of apoptosis in human Jurkat cells assessed as increase in Bax expression at 33.7 uM after 12 hrs by flow cytometric analysis relative to control; type: functional
PBMC [22] = assay: Cytotoxicity against human PBMC assessed as reduction in cell viability after 24 hrs by MTT assay; type: cell-based
K562 [23] = assay: Induction of apoptosis in human K562 cells assessed as reduction in cells with intact mitochondrial membrane potential at 55.7 uM after 12 hrs by flow cytometric analysis relative to control; type: functional; set-up: scale not given: the % may be the effect or the level left

In the case of `COc1cc(C2=NN(C(C)=O)C(c3ccc4ccccc4c3)C2)cc(OC)c1OC` (stereo unspecified), the IC50 (B16-F10 [1]) is reported as 23.3 µM, the Activity (Jurkat [2]) is reported as “Active” and the Activity (PBL) is reported as “Dose-dependent effect”. It also gave an IC50 (PBL) of 27.7 to 139 µM, a hemolysis at 12 times IC50 [3] of 3.2% and an IC50 (Jurkat [4]) of 33.7 µM. For the same molecule, the hemolysis at 15 times IC50 [5] was 6.4%, the selectivity ratio at 24 h [6] was 8.9 and the “Ratio IC50” value [7] was 10.7. It also gave an IC50 (B16-F10 [8]) of 72.3 µM, an IC50 (Daudi) of 20.2 µM and a selectivity ratio at 24 h [9] of 14.7. For the same molecule, the Activity (Jurkat [10]) was “inactive”, the hemolysis at 9 times IC50 [11] was 2.4% and the Activity (K562 [12]) was “inactive”. For the same molecule, the Activity (Jurkat [13]) was 29.2%, the selectivity ratio at 24 h [14] was 6.9 and the hemolysis at 2 times IC50 [15] was 1.5%. For the same molecule, the IC50 (PBMC [16]) was 105 µM, the IC50 (Jurkat [17]) was 25.3 µM and the Activity (K562 [18]) was “Active”. The Activity (Jurkat [19]) was 21.4%, the Activity (K562 [20]) was 16.8% and the Activity (Jurkat [21]) was 20.5%. For the same molecule, the IC50 (PBMC [22]) was 497 µM and the Activity (K562 [23]) was 26%.
